Yeast growth inh: chemicals that inhibit yeast BB579 growth in restrictive medium (lifespan-shortening candidates). AID 804. inhibition, % at 10 µM. hit rate 0.51% among 140,000. S. cerevisiae BB579 growth, OD615, 48 h;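 active means inhibition above a set limit, 3 SD over the mean compound inhibition, cut at about 44% in these data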
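System: DeaD yeast strain BB579; buffer or medium: CSMM-D dextrose restrictive medium; technique: OD at 615 nm; schedule: 4 h cell preincubation, 48 h compound exposure, 30 °C humidified; doses: single 10 µM dose; controls: amphotericin B 10 µg/mL, positive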
Phagocytosis inh: macrophage phagocytosis inhibition; J774A.1 macrophage IgG-bead phagocytosis, imaging; inhibition, % at 5 µM; AID 1029; hit rate 0.07% among 110,000;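 active means inhibition above the mean of the plate negative controls plus 5 SD, cut at about 13% in these data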;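 further: phagocytic index as fraction of beads internalized from green versus red external bead signal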
Yeast life ext: yeast lifespan extension | S. cerevisiae growth with nicotinamide, OD615; deaD strain in restrictive glucose medium | inhibition of the nicotinamide effect, % at 10 µM | hit rate 0.68% among 130,000 | AID 775;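 active means inhibition above a set limit, placed 3 SD over the median of all compounds, cut at about 26% in these data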
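System: Modified budding yeast, DeaD strain | Buffer or medium: Restrictive glucose medium | Also added: 1.5 mM nicotinamide | Doses: 10 µM single point, 0.25% DMSO | Schedule: 48 h compound exposure at 30 °C, humidified | Detection: Absorbance at 615 nm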
RAM network inh: blocks the yeast RAM network; hit rate 1.8% among 190,000; S. cerevisiae dse1pr::URA3 reporter, 5-FOA growth OD615, 2 d; analog-sensitive cbk1-as2 kinase mutant strain; AID 868; inhibition, % at 50 µM;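 active means inhibition above a set limit, 3 SD over mean compound inhibition, cut at about 8.4% in these data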;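 further: inhibition rescues growth on 5-FOA so higher OD means more RAM inhibition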
A number is an active result; – = inactive; · = no result shown; [ ] = another dose, or the depositor's remark. Hits are enriched below; roughly 2.7% of the tested compounds scored in any of these assays.

SMILES	Yeast growth inh	Phagocytosis inh	Yeast life ext	RAM network inh
O=C(CN(c1ccc2c(c1)OCCO2)S(=O)(=O)c1ccccc1)NCc1ccc(Cl)cc1	–	–	–	–
CCCCCCSc1nc(O)c(C2OC(=O)c3c2ccc(OC)c3OC)c(=O)n1-c1ccccc1 (configuration not stated)	–	–	–	8.6
COc1cccc(CN(c2ccc3c(c2)CCC3)S(=O)(=O)c2ccc(-n3cnnn3)c(OC)c2)c1	–	–	–	–
CCOC(=O)/C(N=Nc1ccc2c(c1)OCO2)=C(\C)O	·	·	·	–
CCC(Cc1ccccc1)NC(=O)C1=C(C)C(=O)OC12CCC(C)CC2 (configuration not stated)	·	·	·	–
Cc1ccc2c(CC(=O)Nc3cccc(S(=O)(=O)N4CCOCC4)c3)coc2c1	·	·	·	–
Cc1conc1NC(c1cccs1)c1ccc2cccnc2c1O (configuration not stated)	62	–	–	–
CCO/N=C/C1=C(O)C(C(=O)OC)C(C)(C)CC1=O (configuration not stated)	·	·	·	–
CC[n+]1c(/C=C/C=C/N(C(C)=O)c2ccccc2)sc2cc(OC)ccc21	–	70[fluoresces]	–	–
Cc1csc(SCC(=O)NC23CC4CC(CC(C4)C2)C3)n1	–	–	39	–
O=S(=O)(Nc1nc(-c2sccc2Cl)cs1)c1cc(Cl)ccc1Cl	–	·	46	–
CCCc1nc2ccc(NC(=O)NCCC(=O)OCC)cc2c(=O)n1Cc1cccc(Cl)c1	–	–	–	10
Cc1ccc(-n2nnnc2CCl)cc1	·	·	·	–
O=C(OC1C2CCC1C1CN(CCc3ccccc3)CC12)c1ccccc1 (configuration not stated)	–	–	–	–
Nc1[nH]c(=O)ncc1F	73.8	·	–	–
CCSc1nc2ccccc2n1S(=O)(=O)c1ccccc1	46	–	–	–
CCOC(=O)c1c(-c2cccs2)csc1NC(=O)C(C)(C)C	–	–	–	8.6
CCCCC(=O)NC(=S)Nc1c(C)cc(Br)cc1C	–	–	–	–
Cc1ccc(NC(=O)COC(=O)[C@H](C)NC(N)=O)c(C)c1	·	·	·	–
O=C1c2cccc3cccc(c23)C(=O)N1c1cccnc1	49	–	–	–
CCOc1ccc(-n2c(O)c(/C=N/NC(=O)C3COc4ccccc4O3)c3ccccc3c2=O)cc1 (configuration not stated)	–	–	–	–
O=C(CSc1nc2ccccc2s1)N/N=C/c1ccc(C(=O)O)cc1	·	·	·	10
O=C(Nc1ccc(F)cc1)c1ccc(CSc2ccccc2)o1	–	–	–	–
Cc1ccc(-c2cc(-c3ccccc3)nc(Cl)n2)cc1	–	·	–	9.4
COc1cc(/C=C2\SC(=O)N(CCN)C2=O)ccc1OS(=O)(=O)c1cc(C)ccc1C	·	·	·	8.5
SMILES	Yeast growth inh	Phagocytosis inh	Yeast life ext	RAM network inh
CN1/C(=C\C=C2/SC(=S)N(CC(=O)O)C2=O)C(C)(C)c2ccccc21	·	·	·	9.1
CCO/C=C1\C(=O)N(c2ccccc2)C(=O)c2ccccc21	–	–	–	–
O=C(Cn1cncn1)c1ccc(F)cc1F	–	–	–	–
O=C1c2ccccc2-c2onc3ccc(NCCCn4ccnc4)c1c23	–	–	79.7	37.9
CC(=C/c1ccco1)/C=N/NC(=O)c1nnn(-c2nonc2N)c1CN(C)C	·	·	·	–
Cc1ccc(S(=O)(=O)NCCCCCC(=O)Nc2c(C)n(C)n(-c3ccccc3)c2=O)cc1	·	·	·	–
O=C(NCc1ccc(Cl)s1)c1cc(COc2c(F)cccc2F)on1	·	·	·	9.1
COc1cc(-c2nnc(COc3ccc4ccccc4c3)o2)cc(OC)c1OC	–	·	–	9.4
COc1cc(/C=C/C(=O)O)cc(S(=O)(=O)NC2CC2)c1OC	–	–	–	–
Cn1nnnc1SCC(=O)Nc1cc(S(=O)(=O)N2CCCC2)ccc1Cl	·	·	·	–
O=C(/C=C/c1cc([N+](=O)[O-])ccc1OC(F)F)NCc1ccc(F)cc1	–	–	–	8.7
CCOC(=O)c1c(-c2cccs2)csc1NC(=O)CSc1ncn[nH]1	–	–	–	9.4
Fc1ccccc1Cc1noc(CN2CCC(OCc3cccnc3)CC2)n1	·	·	·	–
CC(C)CC(=O)/C(=C\c1ccc(Cl)cc1Cl)n1cncn1	60.9	–	–	–
Cc1ccc(NC(=O)C(C)c2cccc(C(=O)c3ccccc3)c2)cc1O (configuration not stated)	–	–	–	8.8
O=[N+]([O-])c1ccc(C2Oc3ccccc3C3CC(c4ccccc4)=NN32)s1 (configuration not stated)	96	–	–	–
OC(Cn1cncn1)(c1ccccc1)c1ccccc1	91.5	–	–	–
CCOc1ccc(NC(=O)C23CC4CC(C2)CC(c2ccccc2)(C4)C3)cc1	–	·	–	8.6
Cc1ccccc1-n1c(C)nnc1SCc1nc2ccccc2s1	–	–	–	–
